Experiments:
[1] = oral; cited from earlier work
[2] = Safety assessment: treatment-emergent adverse events; type: in vivo, human
How it was run: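 Patients with advanced or metastatic cancer took single 150 mg oral doses of the test compound in a 3-period crossover: high-shear wet granulation, roller-compaction dry-milled and slurry-milled formulations, with washouts of 48 h to 5 days. Safety monitoring covered AEs, SAEs, physical exams, vital signs, lab tests and concomitant medications. TEAEs were graded by CTCAE v3.0 for all patients dosed at least once.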

[3] = single 150 mg dose, N=14, regardless of causality

Compound: Cc1cccc(-c2nn3c(c2-c2ccnc4ccc(C(N)=O)cc24)CCC3)n1 [Galunisertib]
- Mean terminal half-life [1]: 8 h
- Time of peak plasma concentrations following administration [1]: 0.5 to 2 h
- SAEs or deaths during the study ([2]; 14 patients, any formulation): no SAEs or deaths
- Study discontinuations due to TEAEs ([2]; 14 patients, any formulation): no study discontinuations
- TEAEs determined to be related to galunisertib by the investigator ([2]; 14 patients, any formulation): None
- Number of patients reporting TEAEs regardless of causality ([2]; of 14 patients, any formulation, single 150 mg doses): Five
- Number of patients with TEAE Convulsion (Grade 1) [2, 3]: 1
- Number of patients with TEAE Dizziness (Grade 1) [2, 3]: 1
- Number of patients with TEAE Hyperglycemia (Grade 1) [2, 3]: 1
- Number of patients with TEAE Lymphopenia (Grade 3) [2, 3]: 2
- Number of patients with TEAE Pyrexia (Grade 1) [2, 3]: 1
- Number of patients with TEAE Vulvovaginitis (Grade 1) [2, 3]: 1

— PMC5147053 (Drugs in Context, 2016)
